Two compounds from ChEMBL document CHEMBL1681705, “Optimisation of ITK inhibitors through successive iterative design cycles” (Bioorg Med Chem Lett, 2011) can be followed below.

Molecules are shown by their SMILES.

Test [1] concerns the target Tyrosine-protein kinase SYK (Homo sapiens) (UniProt P43405). The test can be described thus: Inhibition of Syk at 0.1 uM; values are per cent of control.
Test [2] has as its target T1, Ephrin type-A receptor 8 (Homo sapiens) (UniProt P29322).
T1 sequence (whole entry): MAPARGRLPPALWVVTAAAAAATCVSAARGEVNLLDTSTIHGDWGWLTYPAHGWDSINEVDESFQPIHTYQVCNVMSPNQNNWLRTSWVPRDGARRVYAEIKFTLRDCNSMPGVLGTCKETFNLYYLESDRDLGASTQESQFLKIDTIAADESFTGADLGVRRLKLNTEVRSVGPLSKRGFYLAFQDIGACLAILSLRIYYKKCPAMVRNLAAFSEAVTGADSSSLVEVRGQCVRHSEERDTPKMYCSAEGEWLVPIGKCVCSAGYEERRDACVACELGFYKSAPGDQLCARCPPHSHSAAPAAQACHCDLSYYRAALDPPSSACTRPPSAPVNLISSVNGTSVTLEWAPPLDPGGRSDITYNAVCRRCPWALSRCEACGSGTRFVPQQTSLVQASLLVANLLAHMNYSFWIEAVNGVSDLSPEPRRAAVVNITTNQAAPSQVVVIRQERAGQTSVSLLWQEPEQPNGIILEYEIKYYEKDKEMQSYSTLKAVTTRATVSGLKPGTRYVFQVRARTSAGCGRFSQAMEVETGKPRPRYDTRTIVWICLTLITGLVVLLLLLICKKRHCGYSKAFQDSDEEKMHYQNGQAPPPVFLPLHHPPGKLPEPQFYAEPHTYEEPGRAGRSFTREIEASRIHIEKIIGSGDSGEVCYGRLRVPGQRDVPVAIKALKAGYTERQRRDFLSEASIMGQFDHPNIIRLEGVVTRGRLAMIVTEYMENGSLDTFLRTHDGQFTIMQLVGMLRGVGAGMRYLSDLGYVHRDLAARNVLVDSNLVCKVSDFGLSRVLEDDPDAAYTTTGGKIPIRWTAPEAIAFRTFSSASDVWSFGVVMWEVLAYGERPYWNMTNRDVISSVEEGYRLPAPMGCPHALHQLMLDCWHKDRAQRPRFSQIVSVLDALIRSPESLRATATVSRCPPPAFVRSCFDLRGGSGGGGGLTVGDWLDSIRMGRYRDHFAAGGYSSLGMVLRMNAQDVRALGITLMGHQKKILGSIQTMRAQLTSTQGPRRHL
Kind of test: Inhibition of EphA8 at 1 uM; values are per cent of control.

The target of test [3] is RAC-beta serine/threonine-protein kinase (Homo sapiens) (UniProt P31751). The test can be described thus: Inhibition of PKBbeta at 0.1 uM; values are per cent of control.
Sequence of RAC-beta serine/threonine-protein kinase (Homo sapiens) (P31751 whole entry): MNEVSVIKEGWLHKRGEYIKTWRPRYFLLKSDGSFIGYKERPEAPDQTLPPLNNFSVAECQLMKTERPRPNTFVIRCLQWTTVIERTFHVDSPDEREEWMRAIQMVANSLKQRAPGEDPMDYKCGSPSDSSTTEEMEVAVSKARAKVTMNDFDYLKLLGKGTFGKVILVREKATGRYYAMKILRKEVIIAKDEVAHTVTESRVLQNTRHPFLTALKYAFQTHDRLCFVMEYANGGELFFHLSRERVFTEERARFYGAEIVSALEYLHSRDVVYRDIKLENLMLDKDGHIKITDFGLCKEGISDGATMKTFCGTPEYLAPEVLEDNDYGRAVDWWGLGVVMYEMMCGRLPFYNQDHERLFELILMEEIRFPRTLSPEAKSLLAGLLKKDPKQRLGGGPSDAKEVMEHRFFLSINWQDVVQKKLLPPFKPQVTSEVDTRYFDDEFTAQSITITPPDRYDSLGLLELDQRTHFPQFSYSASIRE
In test [4] the target is CDK6/cyclin D3 (Homo sapiens) (UniProt P30281+Q00534). The test can be described thus: Inhibition of CDK6/cyclin D3 at 1 uM; values are per cent of control.
For test [5], the target named is Tyrosine-protein kinase SYK (Homo sapiens) (UniProt P43405). The test can be described thus: Inhibition of Syk at 1 uM.
For test [6], the target named is Tyrosine-protein kinase Fes/Fps (Homo sapiens) (UniProt P07332). Kind of test: Inhibition of Fes at 0.1 uM; values are per cent of control.
Sequence of Tyrosine-protein kinase Fes/Fps (Homo sapiens) (P07332 whole entry): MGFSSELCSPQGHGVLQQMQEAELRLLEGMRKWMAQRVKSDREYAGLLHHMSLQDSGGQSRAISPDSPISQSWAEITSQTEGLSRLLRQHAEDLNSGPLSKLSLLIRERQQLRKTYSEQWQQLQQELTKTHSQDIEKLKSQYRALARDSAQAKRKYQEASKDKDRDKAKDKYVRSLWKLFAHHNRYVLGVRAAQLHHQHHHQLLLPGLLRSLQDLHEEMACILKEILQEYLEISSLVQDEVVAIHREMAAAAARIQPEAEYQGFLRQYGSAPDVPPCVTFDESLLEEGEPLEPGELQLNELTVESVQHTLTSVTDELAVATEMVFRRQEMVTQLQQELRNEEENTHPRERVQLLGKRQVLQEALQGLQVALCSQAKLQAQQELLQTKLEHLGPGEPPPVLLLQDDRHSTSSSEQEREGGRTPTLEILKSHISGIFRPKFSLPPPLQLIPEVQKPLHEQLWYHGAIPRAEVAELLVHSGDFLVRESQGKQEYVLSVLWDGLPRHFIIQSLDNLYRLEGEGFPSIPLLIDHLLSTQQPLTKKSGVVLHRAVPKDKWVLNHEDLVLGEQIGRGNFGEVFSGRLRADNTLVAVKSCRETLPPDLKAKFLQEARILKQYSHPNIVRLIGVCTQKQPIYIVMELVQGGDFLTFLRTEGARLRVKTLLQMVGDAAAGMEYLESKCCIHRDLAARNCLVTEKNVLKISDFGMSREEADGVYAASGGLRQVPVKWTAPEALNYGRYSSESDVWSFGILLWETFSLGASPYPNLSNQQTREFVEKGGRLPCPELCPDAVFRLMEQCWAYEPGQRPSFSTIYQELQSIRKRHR
Test [7] addresses T2, Serine/threonine-protein kinase D2 (Homo sapiens) (UniProt Q9BZL6).
T2 sequence (whole entry): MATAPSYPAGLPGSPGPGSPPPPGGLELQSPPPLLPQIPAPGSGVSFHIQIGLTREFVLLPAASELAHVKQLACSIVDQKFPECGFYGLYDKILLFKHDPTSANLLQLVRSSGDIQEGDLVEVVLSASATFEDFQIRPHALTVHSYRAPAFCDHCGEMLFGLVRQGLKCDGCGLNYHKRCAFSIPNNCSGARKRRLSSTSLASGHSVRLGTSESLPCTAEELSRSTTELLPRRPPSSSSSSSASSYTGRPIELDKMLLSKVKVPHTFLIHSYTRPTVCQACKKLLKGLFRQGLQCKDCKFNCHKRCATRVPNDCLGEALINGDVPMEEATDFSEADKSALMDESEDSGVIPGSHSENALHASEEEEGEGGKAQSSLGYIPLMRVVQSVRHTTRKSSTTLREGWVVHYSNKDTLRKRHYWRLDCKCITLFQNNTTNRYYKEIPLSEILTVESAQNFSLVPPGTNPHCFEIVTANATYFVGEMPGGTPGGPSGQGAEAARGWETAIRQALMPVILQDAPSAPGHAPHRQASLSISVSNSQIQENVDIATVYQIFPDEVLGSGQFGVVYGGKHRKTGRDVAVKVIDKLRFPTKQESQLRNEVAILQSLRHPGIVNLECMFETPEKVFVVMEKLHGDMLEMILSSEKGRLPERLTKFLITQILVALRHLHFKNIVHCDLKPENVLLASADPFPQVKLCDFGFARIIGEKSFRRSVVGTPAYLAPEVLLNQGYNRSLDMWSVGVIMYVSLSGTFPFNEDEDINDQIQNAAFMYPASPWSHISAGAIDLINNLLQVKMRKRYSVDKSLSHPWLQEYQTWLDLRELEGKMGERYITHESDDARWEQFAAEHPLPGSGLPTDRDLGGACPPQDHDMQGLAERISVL
The test can be described thus: Inhibition of PKD2 at 0.1 uM; values are per cent of control.

In test [8] the target is Mitogen-activated protein kinase 8 (Homo sapiens) (UniProt P45983). Kind of test: Inhibition of JNK1a1 at 1 uM. The procedure, abridged:
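Single-point profiling in a panel of 108 kinases. Each selected inhibitor was tested at two concentrations, 0.1 and 1.0 micromolar. Values are reported as inhibition at each concentration.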

For test [9], the target named is Macrophage colony-stimulating factor 1 receptor (Homo sapiens) (UniProt P07333). The test can be described thus: Inhibition of Fms at 0.1 uM; values are per cent of control.
Sequence of Macrophage colony-stimulating factor 1 receptor (Homo sapiens) (P07333 whole entry): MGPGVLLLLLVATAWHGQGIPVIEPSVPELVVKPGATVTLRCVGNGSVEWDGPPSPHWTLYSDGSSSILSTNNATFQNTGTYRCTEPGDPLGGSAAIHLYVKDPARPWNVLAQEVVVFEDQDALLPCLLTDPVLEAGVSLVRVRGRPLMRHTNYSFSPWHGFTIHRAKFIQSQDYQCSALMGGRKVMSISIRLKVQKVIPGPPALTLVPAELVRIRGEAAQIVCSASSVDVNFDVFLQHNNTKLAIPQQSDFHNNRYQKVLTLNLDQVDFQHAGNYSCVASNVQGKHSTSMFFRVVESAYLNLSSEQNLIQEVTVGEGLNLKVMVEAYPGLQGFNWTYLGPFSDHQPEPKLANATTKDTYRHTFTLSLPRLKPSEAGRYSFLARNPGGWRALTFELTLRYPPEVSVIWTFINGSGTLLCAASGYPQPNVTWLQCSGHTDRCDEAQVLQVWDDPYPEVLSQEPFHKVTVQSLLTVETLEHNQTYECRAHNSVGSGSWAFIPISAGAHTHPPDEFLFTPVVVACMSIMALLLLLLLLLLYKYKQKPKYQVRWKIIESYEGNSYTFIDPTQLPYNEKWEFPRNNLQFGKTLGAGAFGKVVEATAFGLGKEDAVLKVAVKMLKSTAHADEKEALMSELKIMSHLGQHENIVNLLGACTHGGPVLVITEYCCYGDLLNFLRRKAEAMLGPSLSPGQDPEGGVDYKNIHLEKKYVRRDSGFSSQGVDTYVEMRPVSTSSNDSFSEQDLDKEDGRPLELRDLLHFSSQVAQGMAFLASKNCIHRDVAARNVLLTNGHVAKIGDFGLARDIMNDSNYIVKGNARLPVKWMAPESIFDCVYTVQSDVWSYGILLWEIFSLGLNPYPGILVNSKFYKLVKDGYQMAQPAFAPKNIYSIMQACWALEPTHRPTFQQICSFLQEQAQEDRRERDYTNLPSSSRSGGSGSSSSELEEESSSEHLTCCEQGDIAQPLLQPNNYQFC
Test [10] concerns the target Receptor tyrosine-protein kinase erbB-4 (Homo sapiens) (UniProt Q15303). Kind of test: Inhibition of ErbB4 at 0.1 uM; values are per cent of control.
For test [11], the target named is Tyrosine-protein kinase Fes/Fps (Homo sapiens) (UniProt P07332). The test can be described thus: Inhibition of Fes at 1 uM; values are per cent of control.
In test [12] the target is Serine/threonine-protein kinase pim-2 (Homo sapiens) (UniProt Q9P1W9). Kind of test: Inhibition of Pim-2 at 0.1 uM; values are per cent of control.
Sequence of Serine/threonine-protein kinase pim-2 (Homo sapiens) (Q9P1W9 whole entry, looked up): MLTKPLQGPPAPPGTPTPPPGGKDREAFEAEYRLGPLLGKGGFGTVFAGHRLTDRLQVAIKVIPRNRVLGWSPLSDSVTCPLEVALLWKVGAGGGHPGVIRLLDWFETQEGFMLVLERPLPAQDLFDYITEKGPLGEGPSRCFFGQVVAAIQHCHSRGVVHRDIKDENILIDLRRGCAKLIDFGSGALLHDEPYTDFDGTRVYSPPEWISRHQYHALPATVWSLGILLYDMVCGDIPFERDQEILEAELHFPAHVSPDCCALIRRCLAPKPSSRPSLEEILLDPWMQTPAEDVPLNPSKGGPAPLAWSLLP
The target of test [13] is Tyrosine-protein kinase Fgr (Homo sapiens) (UniProt P09769). The test can be described thus: Inhibition of Fgr at 1 uM; values are per cent of control.
Sequence of Tyrosine-protein kinase Fgr (Homo sapiens) (P09769 2-529 limits assumed): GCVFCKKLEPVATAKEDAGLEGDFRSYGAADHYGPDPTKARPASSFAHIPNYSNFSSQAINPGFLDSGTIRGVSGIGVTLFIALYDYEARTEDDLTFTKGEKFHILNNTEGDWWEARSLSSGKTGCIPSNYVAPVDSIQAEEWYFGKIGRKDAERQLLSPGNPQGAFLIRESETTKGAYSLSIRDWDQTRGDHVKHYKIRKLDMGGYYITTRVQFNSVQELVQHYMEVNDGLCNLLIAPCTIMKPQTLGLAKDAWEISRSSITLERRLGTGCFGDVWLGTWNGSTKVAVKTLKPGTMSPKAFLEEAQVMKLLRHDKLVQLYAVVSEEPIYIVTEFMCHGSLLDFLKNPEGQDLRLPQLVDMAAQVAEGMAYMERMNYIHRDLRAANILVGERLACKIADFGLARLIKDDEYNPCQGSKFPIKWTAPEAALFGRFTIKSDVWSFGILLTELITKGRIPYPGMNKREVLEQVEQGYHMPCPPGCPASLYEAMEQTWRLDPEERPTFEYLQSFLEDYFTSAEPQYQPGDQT

Sequence of Mitogen-activated protein kinase 8 (Homo sapiens) (P45983 whole entry): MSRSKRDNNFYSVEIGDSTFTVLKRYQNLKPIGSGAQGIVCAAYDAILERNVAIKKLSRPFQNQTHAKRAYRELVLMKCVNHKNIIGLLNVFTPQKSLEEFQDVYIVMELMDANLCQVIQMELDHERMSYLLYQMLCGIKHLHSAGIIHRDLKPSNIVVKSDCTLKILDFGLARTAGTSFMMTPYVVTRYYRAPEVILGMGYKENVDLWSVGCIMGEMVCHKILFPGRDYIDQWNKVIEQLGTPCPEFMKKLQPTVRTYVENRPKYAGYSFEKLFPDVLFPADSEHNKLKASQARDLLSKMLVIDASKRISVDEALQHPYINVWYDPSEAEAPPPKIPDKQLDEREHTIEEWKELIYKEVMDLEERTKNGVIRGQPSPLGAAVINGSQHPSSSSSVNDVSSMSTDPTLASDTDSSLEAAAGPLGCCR
Sequence of Receptor tyrosine-protein kinase erbB-4 (Homo sapiens) (Q15303 whole entry): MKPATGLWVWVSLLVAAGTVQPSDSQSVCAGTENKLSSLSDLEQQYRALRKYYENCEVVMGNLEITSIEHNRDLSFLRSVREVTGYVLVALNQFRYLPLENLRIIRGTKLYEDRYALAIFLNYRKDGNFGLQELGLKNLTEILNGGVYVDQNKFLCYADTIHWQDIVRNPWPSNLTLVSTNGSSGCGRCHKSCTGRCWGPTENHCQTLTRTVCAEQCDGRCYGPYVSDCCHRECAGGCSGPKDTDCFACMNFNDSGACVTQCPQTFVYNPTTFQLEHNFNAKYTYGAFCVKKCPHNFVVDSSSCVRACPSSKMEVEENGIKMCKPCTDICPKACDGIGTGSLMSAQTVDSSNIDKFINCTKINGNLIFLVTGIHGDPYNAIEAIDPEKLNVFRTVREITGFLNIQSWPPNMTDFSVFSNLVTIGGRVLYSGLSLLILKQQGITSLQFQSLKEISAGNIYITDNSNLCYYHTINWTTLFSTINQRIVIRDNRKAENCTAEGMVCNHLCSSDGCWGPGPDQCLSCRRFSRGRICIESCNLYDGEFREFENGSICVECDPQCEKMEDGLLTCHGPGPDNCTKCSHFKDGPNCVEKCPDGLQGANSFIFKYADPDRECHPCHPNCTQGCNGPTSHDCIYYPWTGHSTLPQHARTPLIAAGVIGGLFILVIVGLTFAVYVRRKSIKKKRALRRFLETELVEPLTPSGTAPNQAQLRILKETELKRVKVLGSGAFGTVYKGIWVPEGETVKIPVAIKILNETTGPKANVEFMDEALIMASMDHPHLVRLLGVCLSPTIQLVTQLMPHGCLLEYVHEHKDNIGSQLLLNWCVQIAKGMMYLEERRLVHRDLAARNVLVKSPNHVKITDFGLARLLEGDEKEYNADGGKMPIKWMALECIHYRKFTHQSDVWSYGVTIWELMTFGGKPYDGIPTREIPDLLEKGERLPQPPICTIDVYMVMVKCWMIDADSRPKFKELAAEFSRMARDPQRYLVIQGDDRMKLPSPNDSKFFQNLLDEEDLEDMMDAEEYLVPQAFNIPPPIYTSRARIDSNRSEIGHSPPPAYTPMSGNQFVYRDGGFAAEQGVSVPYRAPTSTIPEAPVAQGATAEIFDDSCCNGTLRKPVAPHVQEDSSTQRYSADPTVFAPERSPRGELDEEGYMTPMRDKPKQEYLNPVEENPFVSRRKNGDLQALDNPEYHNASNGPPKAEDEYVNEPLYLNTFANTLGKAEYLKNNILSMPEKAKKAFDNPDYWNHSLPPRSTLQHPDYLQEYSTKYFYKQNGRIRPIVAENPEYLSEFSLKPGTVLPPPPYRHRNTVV

Usually inhibition stands for the relative decrease from the control value, in per cent. Turning to `Cc1ccc2cc(-c3n[nH]c4ccc(NC5CCNC5)cc34)[nH]c2c1` (stereo unspecified), the residual activity in test [1] is 2%; in test [2], 57%; in [3], 107%; in test [4], 33%; in test [6], 3%; in [7], 41%. Moreover, the residual activity in test [9] is 57%; in test [10] it was 81%; in test [11], 0%; in test [12], 99%; in [13] it was -1%. The values for the inhibition in test [5] and in test [8] were 0% and 73%, respectively.
`Cc1ccc2cc(-c3n[nH]c4ccc(NC5CCN(Cc6ccccc6)CC5)cc34)[nH]c2c1`: the residual activity in test [1] is 0%; in [2] it was 58%; in test [3], 103%; in test [4] it was 46%; in [6], 28%; in [7] it was 93%. Further, the residual activity in [9] came to 60%; in test [10] it was 43%; in test [11], 1%; in [12], 98%; in [13] it was 0%. In addition, the inhibition was -2% in [5] and 76% in test [8].
